For 37 sequences, folding enthalpy and Tm results are on record in the array DNA melting data of Ke et al. (doi:10.1101/2024.01.08.574731).

Data set [1] can be described thus: folding enthalpy; higher = less favourable; fluorescence melt of hairpins on a sequencing array, two-state fit. The settings on record: sodium 0.088 M. The procedure, abridged: (§1)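 Melting temperature and folding enthalpy were derived from bootstrapped two-state fits. The fitted temperatures were raised by 9.35 °C to agree with UV melts, and four replicates were combined by inverse variance. The underlying data were Cy3 fluorescence images of library hairpins, with annealed Cy3 and quencher oligos, on a sequenced MiSeq flow cell in 50 mM Na-HEPES pH 8.0, 25 mM NaCl, taken in 2.5 °C steps up to 60 °C, normalised to pre-quench Cy3 and to control constructs.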

Data set [2] in a line: melting temperature; fluorescence melt of hairpins on a sequencing array, two-state fit, raised by 9.35 °C to match UV melts. The conditions noted are these: sodium 0.088 M. The procedure, abridged:
as §1

For GTCCAGAAATGGAC (((((....))))), the folding enthalpy in data set [1] is -24.8 kcal/mol. In data set [2], the Tm came out at 52.9 °C.

With GTCCAGCCGAAAGGCGAC (((..(((....)))))), the folding enthalpy in data set [1] was -9.75 kcal/mol. Further, the Tm in data set [2] was 40.6 °C.

Consider GTCCAGCGAAAGCTAGAC (((.(((....))).))), for which the folding enthalpy in data set [1] is -22.1 kcal/mol. The Tm in data set [2] was 46.4 °C.

In the case of GTCCAGCGAAAGCTCGAC (((.(((....))).))), in data set [1], the folding enthalpy was -20.7 kcal/mol. In data set [2], the Tm was found to be 43.2 °C.

Consider GTCCAGCGAAAGCTTGAC (((.(((....))).))), for which the folding enthalpy in data set [1] is -26.2 kcal/mol. In addition, in data set [2], the Tm came to 49.1 °C.

GTCCAGGGAAACCTGAAC ((.((((....)))).)): the folding enthalpy in data set [1] was -19.5 kcal/mol. Further, in data set [2], the Tm worked out at 35.9 °C.

Turning to GTCCAGGGAAACCTGGAC (((((((....))))))), in data set [1], the folding enthalpy was -33.6 kcal/mol. Besides, the Tm in data set [2] stood at 68.6 °C.

For the sequence GTCCATGGAAACATGGAC (((((((....))))))), the folding enthalpy in data set [1] was -41.8 kcal/mol. For the same sequence, in data set [2], the Tm amounted to 63.6 °C.

On to GTCCCAGAAATGGGAC ((((((....)))))), for which the folding enthalpy in data set [1] was -33.7 kcal/mol. Besides, the Tm in data set [2] was 64.3 °C.

With GTCCCAGGAAACCGGGAC (((((.(....).))))), the folding enthalpy in data set [1] was -34.8 kcal/mol. The Tm in data set [2] came to 53.2 °C.

For GTCCCAGGAAACTGGGGC (.(((((....))))).), the folding enthalpy in data set [1] was -40.6 kcal/mol. The Tm in data set [2] came out at 57.5 °C.

As for GTCCCCGAAAGGGAAGAC ((((((....)))..))), in data set [1], the folding enthalpy is -13.5 kcal/mol. For the same sequence, in data set [2], the Tm was found to be 44.5 °C.

GTCCCCGAAAGGGCAGAC ((((((....)))..))): in data set [1], the folding enthalpy is -13 kcal/mol. Moreover, in data set [2], the Tm was found to be 36.7 °C.

As for GTCCCCGAAAGGGTCGAC ((((((....)))..))), the folding enthalpy in data set [1] was -13.6 kcal/mol. Also, the Tm in data set [2] turned out to be 35.4 °C.

Consider GTCCGAGAAATCGGAC ((((((....)))))), for which the folding enthalpy in data set [1] is -34.5 kcal/mol. The Tm in data set [2] stood at 65.9 °C.

On to GTCCGAGGAAACTCGAAC ((.((((....)))).)), for which, in data set [1], the folding enthalpy is -21.3 kcal/mol. Moreover, the Tm in data set [2] was determined as 41.3 °C.

As for GTCCGAGGAAACTTGGGC (.((.((....)).)).), in data set [1], the folding enthalpy was -27.9 kcal/mol. Moreover, the Tm in data set [2] amounted to 41 °C.

Regarding GTCCGCGAAAGCGCGAC ((((((....))).))), the folding enthalpy in data set [1] was -20.7 kcal/mol. Also, in data set [2], the Tm was determined as 56.9 °C.

Regarding GTCCGCGAAAGCGCTGAC ((((((....)))..))), the folding enthalpy in data set [1] is -10.6 kcal/mol. Further, the Tm in data set [2] stood at 38.2 °C.

For GTCCGCTCGAAAGAGGAC (((..(((....)))))), in data set [1], the folding enthalpy is -29 kcal/mol. The Tm in data set [2] worked out at 47.4 °C.

As to GTCCGGCGAAAGCCCGAC (((.(((....))).))), the folding enthalpy in data set [1] is -20.1 kcal/mol. The Tm in data set [2] is 45.2 °C.

As for GTCCGGCGAAAGCCTGAC (((.(((....))).))), the folding enthalpy in data set [1] is -20.9 kcal/mol. Moreover, the Tm in data set [2] amounted to 51.8 °C.

As for GTCCGGGGAAACCTGGGC (.((.((....)).)).), the folding enthalpy in data set [1] is -29.8 kcal/mol. In addition, the Tm in data set [2] came to 48.3 °C.

As for GTCCGGGGAAACTCGGAC (((((.(....).))))), the folding enthalpy in data set [1] was -40.9 kcal/mol. In addition, in data set [2], the Tm came out at 58.9 °C.

For GTCCGGGGAAACTCGGGC (.(((.(....).))).), the folding enthalpy in data set [1] is -21.4 kcal/mol. The Tm in data set [2] was 47.8 °C.

Consider GTCCGTCGAAAGACCGAC (((.(((....))).))), for which, in data set [1], the folding enthalpy is -21.5 kcal/mol. For the same sequence, the Tm in data set [2] is 42.8 °C.

Consider GTCCGTCGAAAGACTGAC (((.(((....))).))), for which the folding enthalpy in data set [1] was -28.3 kcal/mol. Also, the Tm in data set [2] was found to be 47.8 °C.

For GTCCGTGGAAACGTGGAC ((((..(....)..)))), the folding enthalpy in data set [1] is -21.5 kcal/mol. Also, in data set [2], the Tm was determined as 45.4 °C.

Take GTCCTACGAAAGTAAGAC (((.(((....))).))): the folding enthalpy in data set [1] is -27.3 kcal/mol. For the same sequence, the Tm in data set [2] came out at 37 °C.

As for GTCCTAGGAAACCAGGAC (((((.(....).))))), the folding enthalpy in data set [1] is -28.6 kcal/mol. In addition, the Tm in data set [2] stood at 45.3 °C.

Take GTCCTCACGAAAGTGGAC (((..(((....)))))): the folding enthalpy in data set [1] is -17.2 kcal/mol. Moreover, in data set [2], the Tm came to 43 °C.

As for GTCCTCCGAAAGGAGAC (((.(((....)))))), the folding enthalpy in data set [1] was -15.9 kcal/mol. For the same sequence, the Tm in data set [2] came to 47.5 °C.

Turning to GTCCTCGAAAGAGTCGAC ((((((....)))..))), the folding enthalpy in data set [1] was -12.3 kcal/mol. The Tm in data set [2] was found to be 32.3 °C.

Regarding GTCCTCGGAAACGAGGGC (.(((((....))))).), in data set [1], the folding enthalpy is -30.3 kcal/mol. Further, in data set [2], the Tm was 62.3 °C.

Consider GTCCTGAAAAGGAC (((((....))))), for which the folding enthalpy in data set [1] was -31 kcal/mol. Besides, the Tm in data set [2] is 55.9 °C.

In the case of GTCCTGACGAAAGTCGAC (((..(((....)))))), the folding enthalpy in data set [1] is -10.3 kcal/mol. In addition, the Tm in data set [2] was determined as 29.1 °C.

Consider GTCCTGCGAAAGCACGAC (((.(((....))).))), for which the folding enthalpy in data set [1] was -21.4 kcal/mol. Moreover, in data set [2], the Tm was found to be 42.6 °C.
